Measured values: ChEMBL document CHEMBL1122366, “Potential antiatherosclerotic agents. 3. Substituted benzoic and non benzoic acid analogues of cetaben” (1983)

Tests used:
[1] = biological target: T1, Sterol O-acyltransferase 1 (Rattus norvegicus) (UniProt O70536); assay: In vitro inhibition of acyl coenzyme A:cholesterol acyltransferase; set-up: concentration or dose not given beside the values; conditions: concentration not given here
T1 sequence (whole entry): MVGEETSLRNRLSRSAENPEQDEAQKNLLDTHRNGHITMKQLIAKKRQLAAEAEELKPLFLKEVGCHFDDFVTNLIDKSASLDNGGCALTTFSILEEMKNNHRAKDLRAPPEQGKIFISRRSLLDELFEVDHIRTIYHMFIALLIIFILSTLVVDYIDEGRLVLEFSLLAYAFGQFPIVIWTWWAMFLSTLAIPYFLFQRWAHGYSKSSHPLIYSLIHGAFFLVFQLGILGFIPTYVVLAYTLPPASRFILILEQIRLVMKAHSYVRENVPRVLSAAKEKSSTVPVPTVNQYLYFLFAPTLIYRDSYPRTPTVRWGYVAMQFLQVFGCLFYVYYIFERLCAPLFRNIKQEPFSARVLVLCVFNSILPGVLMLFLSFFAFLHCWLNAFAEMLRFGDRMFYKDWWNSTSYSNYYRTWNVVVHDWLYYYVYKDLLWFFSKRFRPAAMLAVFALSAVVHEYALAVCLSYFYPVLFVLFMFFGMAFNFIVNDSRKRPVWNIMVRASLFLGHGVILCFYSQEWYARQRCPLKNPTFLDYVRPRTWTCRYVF
Outline: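 Enzyme fatty acyl-CoA:cholesterol acyltransferase (ACAT), assayed in vitro at a single drug concentration of 5.2 μg/mL. The value is the mean percent inhibition of enzyme activity.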

[2] = system: Rattus norvegicus; assay: In vivo triglyceride lowering activity when dosed at 0.03 % of the diet; type: functional
Outline: (§1)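 Normal rats were dosed in the diet. Serum sterol and triglyceride levels were measured and expressed as the mean percent of control values. Significance versus control was reported at p < 0.05, 0.01 and 0.001.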

[3] = system: Rattus norvegicus; assay: In vivo sterol lowering activity when dosed as 0.01 % of the diet; type: functional; outline: as §1
[4] = system: Rattus norvegicus; assay: In vivo sterol lowering activity when dosed as 0.03 % of the diet; type: functional; outline: as §1
[5] = system: Rattus norvegicus; assay: In vivo sterol lowering activity at dose of 0.10 % of the diet; type: functional; outline: as §1
[6] = system: Rattus norvegicus; assay: In vivo triglyceride lowering activity when dosed as 0.01 % of the diet; type: functional; outline: as §1
[7] = system: Rattus norvegicus; assay: In vivo triglyceride lowering activity dosed at 0.10 % of the diet.; type: functional; outline: as §1

SMILES | inhibition [1] [%] | serum triglyceride level, percent of control [2] [%] | serum sterol level, % of control [3] [%] | serum sterol level, percent of control [4] [%] | serum sterol level, percent of control [5] [%] | serum triglyceride level, percent of control [6] [%] | serum triglyceride, percent of control [7] [%]
CCCCCCCCCCCCCCCCNc1ccc(C(=O)NCC(=O)O)cc1 | < 64 | <70 | <77 | 87 | <77 | 76 | <48
CCCCCCCCCCCCCCCCNc1ccc(C(=O)OCC(CO)OC(C)=O)cc1 (centres undefined) | 28 | <71 | 118 | 85 | 86 | 90 | <47
CCCCCCCCCCCCCCCCNc1cc(C(=O)[O-])cc(C(=O)[O-])c1.[Na+].[Na+] | 0 | 115 | 92 | 99 | 90 | 96 | 103
CCCCCCCCCCCCCCCCNc1ccc(C(=O)OCCCO)cc1 | 14 | <74 | 94 | <82 | <68 | <67 | <46
CCCCCCCCCCCCCCCCNc1ccc(C(=O)NCC(=O)OCC)cc1 | 16 | 74 | 92 | 96 | 92 | 78 | <69
CCCCCCCCCCCCCCCCNc1ccc(C(=O)NNC(C)=O)cc1 | 21 | <74 | 93 | <83 | 91 | 75 | <66
CCCCCCCCCCCCCCCCNc1ccc(C(=O)CC(=O)OCC)cc1 | 2 | <53 | 105 | <83 | <85 | 71 | <30
CCCCCCCCCCCCCCCCNc1ccc(C(C)(C)C(=O)O)cc1 | < 27 | 121 | 93 | 111 | 107 | 109 | 116
CCCCCCCCCCCCCCCCNc1ccc(O)cc1 | 0 | 124 | 104 | 99 | 92 | 118 | 104
CCCCCCCCCCCCCCCCNc1ccc(C(=O)O)cc1C | 1 | 96 | 94 | 92 | <91 | 75 | 101
CCCCCCCCCCCCCCCCNc1ccc(C2OCCO2)cc1 | 0 | 82 | <85 | <77 | <71 | 100 | <47
CCCCCCCCCCCCCCCCNc1ccc(C(=O)Oc2ccc(C(=O)O)cc2)cc1 | < 18 | 81 | 105 | 95 | 93 | 98 | 109
CCCCCCCCCCCCCCCCN(CC(=O)OCC)c1ccc(C(=O)OC)cc1 | 12 | 97 | 106 | 100 | 104 | 113 | 104
CCCCCCCCCCCCCCCCNc1ccc(C(C)=O)cc1 | 14 | 88 | 129 | 119 | 98 | 84 | 78
CCCCCCCCCCCCCCCCNc1ccc(C2=NCCCO2)cc1 | 2 | 127 | 97 | 100 | <87 | 99 | <68
CCCCCCCCCCCCCCCCN(C=O)c1ccc(C(=O)O)cc1 | 12 | 100 | <89 | 96 | 105 | 77 | 78
CCCCCCCCCCCCCCCCNc1ccc(C(=O)NCCS(=O)(=O)O)cc1 | < 45 | 71 | 91 | 90 | <80 | <67 | <56
